These results are taken from article PMC5965259 (Journal of medicinal chemistry, 2018).

Data set [1] has as its target T1, T. brucei AdoMetDC/prozyme (Trypanosoma brucei brucei, UniProt P50244).
T1 sequence (P50244 86-370 limits assumed): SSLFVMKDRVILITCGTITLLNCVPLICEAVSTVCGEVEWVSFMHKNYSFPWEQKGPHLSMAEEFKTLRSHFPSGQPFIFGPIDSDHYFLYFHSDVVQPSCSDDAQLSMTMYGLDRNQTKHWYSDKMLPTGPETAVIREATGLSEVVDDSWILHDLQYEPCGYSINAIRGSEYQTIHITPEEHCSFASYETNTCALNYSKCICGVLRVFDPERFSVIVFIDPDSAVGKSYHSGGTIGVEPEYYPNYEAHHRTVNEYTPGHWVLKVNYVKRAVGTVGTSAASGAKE
Put plainly: biochemical. As to conditions: pH 7.2, read-out: IC90 for TbAdoMetDC.

The test system of data set [2] is bloodstream form T. brucei Lister 427. In words: ATP–bioluminescence-based bloodstream form T. brucei cell viability assay. As to conditions: Trypanosoma brucei, 48 h, read-out: Tb427 EC50.
For data set [3], the system named is MDCKII-hMDR1 monolayer cells. In words: MDCKII-hMDR1 monolayer BBB permeability assay ± Pgp inhibitor GF120918. The data set is classed as in vitro ADME.
In data set [4] the target is T2, TbAdoMetDC (Trypanosoma brucei brucei, UniProt P50244).
T2 sequence (P50244 86-370 limits assumed): T1 sequence (P50244 86-370 limits assumed)
In words: Rapid dilution assay for reversibility of inhibition. The class given is biochemical. The settings on record: 30 min with 36 μM inhibitor, then 100-fold dilution; pH 7.2. The gist of the method: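 Recombinant T. brucei AdoMetDC/prozyme was pre-equilibrated with test compound for 30 min. It was then diluted 100-fold, to a non-inhibitory level, into reaction buffer containing 50 μM S-adenosyl-L-methionine (~Km) to start the reaction. Aliquots were quenched every 5 min, and decarboxylated AdoMet was quantified by RapidFire–MS. Progress curves were compared with a vehicle control.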

Data set [5] has as its target T2, TbAdoMetDC. Put plainly: Inhibition modality: substrate titrations, Lineweaver–Burk analysis. The data set is classed as biochemical. As to conditions: substrate titrations at four inhibitor concentrations. The procedure, abridged: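 Recombinant T. brucei AdoMetDC/prozyme heterodimer. Product (decarboxylated AdoMet) formation was measured across varied S-adenosyl-L-methionine concentrations at four test-compound concentrations. Product was quantified by RapidFire–mass spectrometry. Final DMSO in enzyme assays was 2%. Substrate titrations were analysed by double-reciprocal Lineweaver–Burk plot to assign inhibition modality.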

The subject of data set [6] is prozyme protein levels in T. brucei cells. Put plainly: Western blot analysis of prozyme levels in treated T. brucei cells. The data set is classed as cell-based. The settings on record: 24 h treatment at 1.5 × EC50.
The nature of data set [7]: Metabolic stability in hepatic microsomes. The class given is in vitro ADME, male CD-1 mouse and mixed-gender human.
For data set [8], the system named is T. brucei AdoMetDC/prozyme. Put plainly: biochemical. As to conditions: pH 7.2; human vs T. brucei AdoMetDC.
For data set [9], the target named is T3, human AdoMetDC (Homo sapiens, UniProt P17707).
T3 sequence (P17707 1-334): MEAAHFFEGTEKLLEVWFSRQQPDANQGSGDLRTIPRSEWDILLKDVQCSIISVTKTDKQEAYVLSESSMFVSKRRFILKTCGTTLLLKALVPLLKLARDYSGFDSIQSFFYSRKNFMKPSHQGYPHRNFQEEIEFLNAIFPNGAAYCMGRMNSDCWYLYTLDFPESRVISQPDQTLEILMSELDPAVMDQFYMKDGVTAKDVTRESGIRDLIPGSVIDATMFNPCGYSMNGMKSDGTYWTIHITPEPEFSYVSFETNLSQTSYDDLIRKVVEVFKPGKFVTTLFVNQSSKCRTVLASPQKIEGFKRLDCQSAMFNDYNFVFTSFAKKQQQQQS
In words: RapidFire–MS-based AdoMetDC enzyme activity assay. The data set is classed as biochemical. As to conditions: read-out: Hs IC50; pH 7.2; mean, triplicate, 95% CI in parentheses.

In the case of `Cc1cc(Nc2cc(Cl)cc(Cl)c2)nc(N)n1` [Compound 7], the concentration for an effect of 90% (IC90) in data set [1] is roughly 36 µM. Moreover, in data set [2], the EC50 was determined as 5.6 µM. Further, the Pgp-mediated efflux substrate entry in data set [3] is recorded as “not a substrate of Pgp-mediated efflux”. In addition, the “recovery of enzyme activity after dilution of inhibitor (reversibility)” value in data set [4] is “fully recovered”. In addition, the modality of inhibition entry in [5] is “competitive inhibition”. Also, in data set [6], the “prozyme protein level vs vehicle-only control” value is on record as “induced prozyme above the vehicle-only control levels”. Also, the metabolic stability entry in data set [7] is recorded as “poor metabolic stability”.
Turning to `Cc1cc(Nc2cc(Br)cc(Br)c2)nc(N)n1` [Compound 44, N^4-(3,5-Dibromophenyl)-6-methylpyrimidine-2,4-diamine], in [8], the “selectivity ratio (HsIC50/TbIC50)” value was “exceeded 100”. The EC50 in data set [2] was found to be 4.8 µM.
`Cc1cc(Nc2cc(Cl)c(F)c(Cl)c2)nc(N)n1` [Compound 62, N^4-(3,5-Dichloro-4-fluorophenyl)-6-methylpyrimidine-2,4-diamine]: in [8], the “selectivity ratio (HsIC50/TbIC50)” value is listed as “exceeded 100”. Also, in data set [9], the IC50 was 160 µM. The EC50 in [2] was determined as 4.8 µM.
